Assay results published in ChEMBL document CHEMBL1133118 (J Med Chem, 2000).
pKi: −log10 of the molar value. Values belong to the compound of their own block, whether it stands above or below them.

Columns and labels:
Adenosine receptor A1 [1] = molecular target: T1, Adenosine receptor A1 (Homo sapiens, UniProt P30542); experiment: Displacement of [3H]DPCPX from human adenosine A1 receptor expressed in CHO cells; range 134-229; assay type: cell-based
T1 sequence (P30542 whole entry): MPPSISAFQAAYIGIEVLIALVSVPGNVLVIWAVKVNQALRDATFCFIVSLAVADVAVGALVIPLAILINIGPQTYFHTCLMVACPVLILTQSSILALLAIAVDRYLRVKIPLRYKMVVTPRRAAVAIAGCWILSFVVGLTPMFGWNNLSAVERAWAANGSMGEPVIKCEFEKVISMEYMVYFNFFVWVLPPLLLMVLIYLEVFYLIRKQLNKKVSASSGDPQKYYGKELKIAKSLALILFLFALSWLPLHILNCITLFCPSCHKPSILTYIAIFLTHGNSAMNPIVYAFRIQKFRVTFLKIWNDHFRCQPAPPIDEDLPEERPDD

[2] = molecular target: Adenosine receptors; A2b & A3 (Homo sapiens) (UniProt P29275+P0DMS8); experiment: Ratio of binding affinity of human A2B receptor to that of human A3 receptor; assay type: protein assay
In short: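 Ki ratio, n=3-6, 6–8 concentrations. A2B in HEK-293 membranes (20 μg): 40 nM [3H]DPCPX, 50 mM Tris HCl, 10 mM MgCl2, 1 mM EDTA, 0.1 mM benzamidine pH 7.4, 2 IU/mL adenosine deaminase, 60 min at 25 °C, nonspecific with 100 μM NECA. A3 in CHO membranes (50 μg): 1 nM [3H]MRE3008-F20, 120 min at 4 °C.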

[3] = molecular target: Adenosine receptors; A1 & A3 (Homo sapiens) (UniProt P30542+P0DMS8); experiment: Ratio of binding affinity of human A1 receptor to that of human A3 receptor; assay type: protein assay
In short: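 Ki ratio from displacement in CHO membranes, 6–8 concentrations, n=3-6, filtration counting. A1: 1 nM [3H]DPCPX, 50 μg protein, 120 min at 25 °C, nonspecific with 10 μM CHA. A3: 1 nM [3H]MRE3008-F20, 50 μg protein, Tris/10 mM MgCl2 pH 7.4, 120 min at 4 °C, nonspecific with 1 μM MRE3008-F20.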

[4] = molecular target: T2, Adenosine receptor A3 (Homo sapiens) (UniProt P0DMS8); experiment: Percentage of blockade by 1 uM of the inhibition by 100 nM IB-MECA-inhibited cAMP accumulation in CHO cells expressing human adenosine A3 receptor.; assay type: functional, cell-based
T2 sequence (whole entry): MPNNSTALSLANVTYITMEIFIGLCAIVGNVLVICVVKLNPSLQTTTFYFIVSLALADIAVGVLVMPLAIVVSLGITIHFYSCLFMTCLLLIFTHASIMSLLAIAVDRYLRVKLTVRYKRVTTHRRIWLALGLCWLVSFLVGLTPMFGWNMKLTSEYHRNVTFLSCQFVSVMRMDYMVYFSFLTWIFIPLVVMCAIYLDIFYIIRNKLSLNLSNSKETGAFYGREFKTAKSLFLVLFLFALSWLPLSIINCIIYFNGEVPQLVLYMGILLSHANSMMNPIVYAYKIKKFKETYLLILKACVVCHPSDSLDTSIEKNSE
In short: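 CHO cells stably expressing human A3 receptor; membranes in 50 mM Tris HCl, 10 mM MgCl2, 1 mM EDTA pH 7.4 with 5 μM GTP, 0.5 mM […] and 2.0 IU/mL adenosine deaminase. Preincubated 10 min at 37 °C, then IB-MECA (100 nM) and/or antagonist with 1 mM ATP and 10 μM forskolin for 10 min. Boiled 2 min. cAMP read by [3H]cAMP competition with adrenal binding protein.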

Adenosine receptor A2b [5] = molecular target: T3, Adenosine receptor A2b (Homo sapiens, UniProt P29275); experiment: Displacement of [3H]DPCPX from Adenosine A2b receptor expressed in CHO cells; range 343-468; assay type: cell-based; details: in the assay text read “HEK-293 cells” for “CHO cells”
T3 sequence (P29275 whole entry): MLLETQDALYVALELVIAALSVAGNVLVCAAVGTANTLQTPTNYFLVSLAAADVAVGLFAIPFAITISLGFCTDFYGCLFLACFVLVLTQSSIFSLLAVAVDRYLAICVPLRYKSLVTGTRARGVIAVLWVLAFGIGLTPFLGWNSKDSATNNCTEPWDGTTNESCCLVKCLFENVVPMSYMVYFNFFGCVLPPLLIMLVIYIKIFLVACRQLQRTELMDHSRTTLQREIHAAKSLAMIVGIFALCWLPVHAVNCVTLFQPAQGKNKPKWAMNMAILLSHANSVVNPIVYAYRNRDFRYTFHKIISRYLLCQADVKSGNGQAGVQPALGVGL
In short: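 Human recombinant A2B receptor was expressed in HEK-293 cell membranes (20 μg protein). Incubated with 40 nM [3H]DPCPX in 50 mM Tris HCl, 10 mM MgCl2, 1 mM EDTA, 0.1 mM benzamidine, pH 7.4, with 2 IU/mL adenosine deaminase, at least 6–8 test concentrations, 60 min, 25 °C. Nonspecific binding was taken with 100 μM NECA; n=3-6.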

Adenosine receptor A2a [6] = molecular target: T4, Adenosine receptor A2a (Homo sapiens, UniProt P29274); experiment: Displacement of [3H]-SCH- 58261 from human adenosine A2A receptor expressed in CHO cells; range 36-55; assay type: cell-based
T4 sequence (P29274 whole entry): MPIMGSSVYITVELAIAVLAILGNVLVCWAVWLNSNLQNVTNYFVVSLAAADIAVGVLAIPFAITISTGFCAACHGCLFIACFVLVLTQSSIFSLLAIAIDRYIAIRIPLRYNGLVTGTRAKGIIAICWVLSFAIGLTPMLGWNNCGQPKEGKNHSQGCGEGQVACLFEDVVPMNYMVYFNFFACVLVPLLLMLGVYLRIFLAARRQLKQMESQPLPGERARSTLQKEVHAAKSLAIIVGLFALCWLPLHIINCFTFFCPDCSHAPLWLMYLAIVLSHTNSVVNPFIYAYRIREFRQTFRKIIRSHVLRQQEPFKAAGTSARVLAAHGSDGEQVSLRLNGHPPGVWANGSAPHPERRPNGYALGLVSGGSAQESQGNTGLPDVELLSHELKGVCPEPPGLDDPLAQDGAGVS
In short: (§1)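 Membranes from CHO cells stably expressing human A2A receptor, grown in DMEM/F12 without nucleosides, resuspended in 50 mM Tris HCl, 10 mM MgCl2, pH 7.4; 50 μg protein/assay. Competition with [3H]SCH 58261 at 6–8 or more compound concentrations, 60 min at 25 °C; nonspecific binding with 50 μM NECA. Filtration on GF/B filters, scintillation counting; n=3-6.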

Adenosine receptor A3 [7] = molecular target: T5, Adenosine receptor A3 (Homo sapiens, UniProt P0DMS8); experiment: Displacement of [3H]MRE3008-F20 from human adenosine A3 receptor expressed in CHO cells; range 1061-1245; assay type: cell-based
T5 sequence (P0DMS8 whole entry): T2 sequence (whole entry)

Adenosine receptor A2a [8] = molecular target: T4, Adenosine receptor A2a; experiment: Displacement of [3H]-SCH- 58261 from human adenosine A2A receptor expressed in CHO cells; range 632-1003; assay type: cell-based; in short: as §1
Adenosine receptor A3 [9] = molecular target: T5, Adenosine receptor A3; experiment: Displacement of [3H]MRE3008-F20 from human adenosine A3 receptor expressed in CHO cells; range 2.13-3.62; assay type: cell-based
Adenosine receptor A1 [10] = molecular target: T1, Adenosine receptor A1; experiment: Displacement of [3H]DPCPX from human adenosine A1 receptor expressed in CHO cells; range 885-1163; assay type: cell-based
Adenosine receptor A2b [11] = molecular target: T3, Adenosine receptor A2b; experiment: Displacement of [3H]DPCPX from Adenosine A2b receptor expressed in HEK-293 cells; range 432-469
[12] = molecular target: T2, Adenosine receptor A3 (Homo sapiens); details: CHO, 1 uM
Adenosine receptor A2a [13] = molecular target: T4, Adenosine receptor A2a; experiment: Displacement of [3H]-SCH- 58261 from human adenosine A2A receptor expressed in CHO cells; range 1770-2327; assay type: cell-based
Adenosine receptor A2b [14] = molecular target: T3, Adenosine receptor A2b; experiment: Displacement of [3H]DPCPX from Adenosine A2b receptor expressed in CHO cells; assay type: cell-based
Adenosine receptor A3 [15] = molecular target: T5, Adenosine receptor A3; experiment: Displacement of [3H]MRE3008-F20 from human adenosine A3 receptor expressed in CHO cells; range 17-36; assay type: cell-based
Adenosine receptor A1 [16] = molecular target: T1, Adenosine receptor A1; experiment: Displacement of [3H]DPCPX from human adenosine A1 receptor expressed in CHO cells; range 191-339; assay type: cell-based
Adenosine receptor A2a [17] = molecular target: T4, Adenosine receptor A2a; experiment: Displacement of [3H]-SCH- 58261 from human adenosine A2A receptor expressed in CHO cells; range 17-24; assay type: cell-based
In short: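 CHO membranes expressing human A2A receptor (50 μg protein) in 50 mM Tris HCl, 10 mM MgCl2, pH 7.4, competed against [3H]SCH 58261. At least 6–8 test concentrations were used, with 60 min incubation at 25 °C. Nonspecific binding defined by 50 μM NECA; n=3-6.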

Adenosine receptor A3 [18] = molecular target: T5, Adenosine receptor A3; experiment: biochemical
Adenosine receptor A1 [19] = molecular target: T1, Adenosine receptor A1; experiment: Displacement of [3H]DPCPX from human adenosine A1 receptor expressed in CHO cells; range 123-160; assay type: cell-based
Adenosine receptor A2b [20] = molecular target: T3, Adenosine receptor A2b; experiment: Displacement of [3H]DPCPX from Adenosine A2b receptor expressed in HEK-293 cells; range 44-58
Adenosine receptor A3 [21] = molecular target: T5, Adenosine receptor A3; experiment: Displacement of [3H]MRE3008-F20 from human adenosine A3 receptor expressed in CHO cells; range 51-70; assay type: cell-based
Adenosine receptor A2b [22] = molecular target: T3, Adenosine receptor A2b; experiment: Displacement of [3H]DPCPX from Adenosine A2b receptor expressed in […]; range 183-278; assay type: cell-based

pKi (Adenosine receptor A2a [13]): 5.69
pKi (Adenosine receptor A2b [14]): < 5.00
Ratio [2]: > 400
Ratio [3]: 10.2
inhibition [4]: 50%
pKi (Adenosine receptor A3 [15]): 7.60
pKi (Adenosine receptor A1 [16]): 6.59
Structure (SMILES): COc1ccc(NC(=O)Nc2nc3nn(CCc4cc(Br)c(Br)cc4Br)cc3c3nc(-c4ccco4)nn23)cc1

pKi (Adenosine receptor A3 [21]): 7.22
pKi (Adenosine receptor A2b [22]): 6.65
Ratio [2]: 3.7
Ratio [3]: 25
inhibition [4]: 39%
Structure (SMILES): O=C(Nc1cccc(Cl)c1)Nc1nc2nn(CCCc3ccccc3)cc2c2nc(-c3ccco3)nn12

Further lines, the compound ahead of its results:

Structure (SMILES): CC(C)(C)n1cc2c(nc(N)n3nc(-c4ccco4)nc23)n1
pKi (Adenosine receptor A1 [1]): 6.76
Ratio [2]: 0.35
Ratio [3]: 0.15
inhibition [4]: 9%
pKi (Adenosine receptor A2b [5]): 6.40
pKi (Adenosine receptor A2a [6]): 7.35
pKi (Adenosine receptor A3 [7]): 5.94

Structure (SMILES): CC(C)(C)n1cc2c(nc(NC(=O)Nc3cccc(Cl)c3)n3nc(-c4ccco4)nc23)n1
pKi (Adenosine receptor A2a [8]): 6.10
pKi (Adenosine receptor A3 [9]): 8.56
Ratio [2]: 162
pKi (Adenosine receptor A1 [10]): 5.99
Ratio [3]: 365
pKi (Adenosine receptor A2b [11]): 6.35
inhibition [12]: 70%

Structure (SMILES): Nc1nc2n[nH]cc2c2nc(-c3ccco3)nn12
pKi (Adenosine receptor A2a [17]): 7.70
Ratio [2]: 0.15
Ratio [3]: 0.4
inhibition [4]: 24%
pKi (Adenosine receptor A3 [18]): 6.46
pKi (Adenosine receptor A1 [19]): 6.85
pKi (Adenosine receptor A2b [20]): 7.29
